Measured values reported in EPA's CvTdb concentration-time database.
Blank lines part the entries; values can stand above or below the compound they belong to.

Legend:
Mouse [1] = assay: concentration in plasma after dosing; details: 0.25 h; dosed: 2-Hydroxy-4-methoxybenzophenone; 500 mg/kg; oral; Female; B6C3F1
Mouse [2] = assay: concentration in plasma after dosing; details: 3 h; dosed: 2-Hydroxy-4-methoxybenzophenone; 250 mg/kg; oral; Female; B6C3F1
Mouse [3] = assay: concentration in plasma after dosing; details: 10 min; dosed: 2-Hydroxy-4-methoxybenzophenone; 250 mg/kg; oral; Male; B6C3F1
Rat [4] = assay: concentration in plasma after dosing; details: dosed: 2-Hydroxy-4-methoxybenzophenone, 500 mg/kg, oral, Female, F344
Rat [5] = assay: concentration in plasma after dosing; details: 0.5 h; dosed: Nitrite; 40 mg/kg; oral; Female; F344
Rat [6] = assay: concentration in plasma after dosing; details: dosed: Nitrite, 80 mg/kg, oral, Female, F344
Rat [7] = assay: concentration in liver after dosing; details: 1 h; dosed: Fluorotelomer alcohol 8+2; 80 mg/kg; oral; Female; Harlan Sprague Dawley
Rat [8] = assay: concentration in brain after dosing; details: 24 h; dosed: Perfluorooctanoic acid; 12 mg/kg; oral; Male; Harlan Sprague Dawley
Rat [9] = assay: concentration in liver after dosing; details: 12 h; dosed: Fluorotelomer alcohol 8+2; 24 mg/kg; oral; Male; Harlan Sprague Dawley
Rat [10] = assay: concentration in brain after dosing; details: 6 h; dosed: Perfluorooctanoic acid; 80 mg/kg; oral; Female; Harlan Sprague Dawley
Rat [11] = assay: concentration in kidney after dosing; details: 3 h; dosed: Perfluorooctanoic acid; 12 mg/kg; oral; Male; Harlan Sprague Dawley
Rat [12] = assay: concentration in plasma after dosing; details: dosed: 678-39-7, 40 mg/kg, iv, Male, F344
Rat [13] = assay: concentration in kidney after dosing; details: 6 h; dosed: Potassium Perfluorobutane Sulfonate; 20 mg/kg; oral; Male; Harlan Sprague Dawley
Rat [14] = assay: concentration in plasma after dosing; details: dosed: Potassium Perfluorobutane Sulfonate, 4 mg/kg, iv, Male, F344
mouse [15] = assay: concentration in blood after dosing; details: dosed: benzo[a]pyrene, 15 mg/kg, oral, C57BL/6J
How it was run: (§1)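 Data points giving concentration or amount against time came from published in vivo toxicokinetic studies and from two structured collections. PubMed searching, classifier screening and manual review located the studies. Most points were digitised from plot screenshots using WebPlotDigitizer, the rest were copied from tables, and all keep their reported units.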

monkey [16] = assay: concentration in blood after dosing; details: dosed: methanol, inhalation, duration: 6 hr, male, Macaca mulatta
How it was run: as §1

monkey [17] = assay: concentration in blood after dosing; negative times count back from the end of exposure; details: dosed: methanol, 1200 ppm, inhalation, duration: 6 hr, male, Macaca mulatta
How it was run: as §1

human = assay: concentration in blood after dosing
How it was run: as §1

SMILES: O=C(O)C(F)(F)C(F)(F)C(F)(F)C(F)(F)C(F)(F)C(F)(F)C(F)(F)F [Perfluorooctanoic acid]
concentration in liver (Rat [7]): 727 ng/g | concentration in brain (Rat [8]): 1210 ng/g | concentration in liver (Rat [9]): 1350 ng/g | concentration in brain (Rat [10]): 3230 ng/g | concentration in kidney (Rat [11]): 23700 ng/g | concentration in plasma (Rat [12]; 0.25 h): 671 ng/mL | concentration in plasma (Rat [12]; 6 h): 1310 ng/mL | concentration in plasma (Rat [12]; 24 h): 819 ng/mL

SMILES: O=S(=O)([O-])C(F)(F)C(F)(F)C(F)(F)C(F)(F)F.[K+] [Potassium Perfluorobutane Sulfonate]
concentration in kidney (Rat [13]): 11000 ng/g | concentration in plasma (Rat [14]; 0.75 h): 24500 ng/mL | concentration in plasma (Rat [14]; 24 h): 575 ng/mL

SMILES: c1ccc2c(c1)cc1ccc3cccc4ccc2c1c34 [benzo[a]pyrene]
concentration in blood (mouse [15]; 0.4576 h): 68.9 ng/mL | concentration in blood (mouse [15]; 0.4733 h): 61 ng/mL | concentration in blood (mouse [15]; 0.9942 h): 148 ng/mL | concentration in blood (mouse [15]; 1.01 h): 190 ng/mL | concentration in blood (mouse [15]; 1.436 h): 196 ng/mL | concentration in blood (mouse [15]; 1.452 h): 276 ng/mL | concentration in blood (mouse [15]; 1.957 h): 239 ng/mL | concentration in blood (mouse [15]; 1.989 h): 253 ng/mL | concentration in blood (mouse [15]; 3.014 h): 282 ng/mL | concentration in blood (mouse [15]; 3.046 h): 85 ng/mL | concentration in blood (mouse [15]; 4.04 h): 258 ng/mL | concentration in blood (mouse [15]; 4.072 h): 15.5 ng/mL | concentration in blood (mouse [15]; 4.94 h): 8.52 ng/mL | concentration in blood (mouse [15]; 5.934 h): 6.45 ng/mL | concentration in blood (mouse [15]; 6.013 h): 252 ng/mL | concentration in blood (mouse [15]; 9.028 h): 65.1 ng/mL | concentration in blood (mouse [15]; 11.99 h): 18.4 ng/mL | concentration in blood (mouse [15]; 14.99 h): 6.86 ng/mL

The remaining lines, values ahead:

concentration in plasma (Mouse [1]): 1230 ng/mL | concentration in plasma (Mouse [2]): 35.5 ng/mL | concentration in plasma (Mouse [3]): 148 ng/mL | concentration in plasma (Rat [4]; 10 min): 935 ng/mL | concentration in plasma (Rat [4]; 10 h): 31.5 ng/mL
SMILES: COc1ccc(C(=O)c2ccccc2)c(O)c1 [2-Hydroxy-4-methoxybenzophenone]

concentration in plasma (Rat [5]): 6500 ng/mL | concentration in plasma (Rat [6]; 1 h): 32700 ng/mL | concentration in plasma (Rat [6]; 2 h): 20600 ng/mL
SMILES: O=N[O-] [Nitrite]

concentration in blood (monkey [16]; 97 s, 1200 ppm): 38600 ng/mL | concentration in blood (monkey [16]; 101 s, 2000 ppm): 65800 ng/mL | concentration in blood (monkey [16]; 0.5142 h, 2000 ppm): 54500 ng/mL | concentration in blood (monkey [16]; 0.5644 h, 1200 ppm): 35700 ng/mL | concentration in blood (monkey [16]; 1.044 h, 1200 ppm): 31200 ng/mL | concentration in blood (monkey [16]; 1.066 h, 2000 ppm): 52700 ng/mL | concentration in blood (monkey [16]; 1.558 h, 1200 ppm): 31400 ng/mL | concentration in blood (monkey [16]; 1.603 h, 2000 ppm): 47700 ng/mL | concentration in blood (monkey [16]; 2.036 h, 1200 ppm): 27700 ng/mL | concentration in blood (monkey [16]; 2.065 h, 2000 ppm): 39000 ng/mL | concentration in blood (monkey [16]; 3.014 h, 1200 ppm): 21100 ng/mL | concentration in blood (monkey [16]; 3.019 h, 2000 ppm): 40300 ng/mL | concentration in blood (monkey [16]; 4.525 h, 1200 ppm): 14300 ng/mL | concentration in blood (monkey [16]; 4.556 h, 2000 ppm): 24100 ng/mL | concentration in blood (monkey [16]; 6.067 h, 2000 ppm): 16300 ng/mL | concentration in blood (monkey [16]; 6.073 h, 1200 ppm): 10300 ng/mL | concentration in blood (monkey [16]; 8.074 h, 2000 ppm): 9200 ng/mL | concentration in blood (monkey [16]; 8.076 h, 1200 ppm): 7660 ng/mL | concentration in blood (monkey [16]; 10 h, 1200 ppm): 7870 ng/mL | concentration in blood (monkey [16]; 10.06 h, 2000 ppm): 7580 ng/mL | concentration in blood (monkey [17]; 0.9399 h): 16100 ng/mL | concentration in blood (monkey [17]; 1.959 h): 9030 ng/mL | concentration in blood (monkey [17]; 2.967 h): 4920 ng/mL | concentration in blood (monkey [17]; 4.499 h): 3110 ng/mL | concentration in blood (monkey [17]; 6.031 h): 903 ng/mL | concentration in blood (monkey [17]; -98 s, during exposure): 26900 ng/mL | concentration in blood (monkey [17]; -3.07 h, during exposure): 21000 ng/mL | concentration in blood (monkey [17]; -5.081 h, during exposure): 8330 ng/mL | concentration in blood (monkey [17]; -5.593 h, during exposure): 4820 ng/mL
SMILES: CO [methanol]

concentration in blood (human; 18 s, dosed: methyl tert-butyl ether, 4.5 ppm, inhalation, duration: 4 hr): 2660 nM | concentration in blood (human; 20 s, dosed: methyl tert-butyl ether, 38.7 ppm, inhalation, duration: 4 hr): 21800 nM | concentration in blood (human; 61 s, dosed: ethyl tert-butyl ether, 4.5 ppm, inhalation, duration: 4 hr): 1870 nM | concentration in blood (human; 61 s, dosed: ethyl tert-butyl ether, 40.6 ppm, inhalation, duration: 4 hr): 14300 nM | concentration in blood (human; 0.9669 h, dosed: methyl tert-butyl ether, 5 mg, oral): 463 nM | concentration in blood (human; 1.015 h, dosed: methyl tert-butyl ether, 15 mg, oral): 1880 nM | concentration in blood (human; 1.944 h, dosed: methyl tert-butyl ether, 4.5 ppm, inhalation, duration: 4 hr): 1930 nM | concentration in blood (human; 1.979 h, dosed: methyl tert-butyl ether, 15 mg, oral): 1700 nM | concentration in blood (human; 1.982 h, dosed: methyl tert-butyl ether, 5 mg, oral): 430 nM | concentration in blood (human; 1.995 h, dosed: methyl tert-butyl ether, 38.7 ppm, inhalation, duration: 4 hr): 22200 nM | concentration in blood (human; 2.028 h, dosed: ethyl tert-butyl ether, 40.6 ppm, inhalation, duration: 4 hr): 12800 nM | concentration in blood (human; 2.045 h, dosed: ethyl tert-butyl ether, 4.5 ppm, inhalation, duration: 4 hr): 1690 nM | concentration in blood (human; 2.968 h, dosed: methyl tert-butyl ether, 15 mg, oral): 1580 nM | concentration in blood (human; 2.972 h, dosed: methyl tert-butyl ether, 5 mg, oral): 391 nM | concentration in blood (human; 3.934 h, dosed: methyl tert-butyl ether, 4.5 ppm, inhalation, duration: 4 hr): 1730 nM | concentration in blood (human; 3.958 h, dosed: methyl tert-butyl ether, 15 mg, oral): 1510 nM | concentration in blood (human; 3.961 h, dosed: methyl tert-butyl ether, 5 mg, oral): 370 nM | concentration in blood (human; 3.985 h, dosed: methyl tert-butyl ether, 38.7 ppm, inhalation, duration: 4 hr): 17800 nM | concentration in blood (human; 4.023 h, dosed: ethyl tert-butyl ether, 4.5 ppm, inhalation, duration: 4 hr): 1620 nM | concentration in blood (human; 4.023 h, dosed: ethyl tert-butyl ether, 40.6 ppm, inhalation, duration: 4 hr): 11000 nM | concentration in blood (human; 5.915 h, dosed: methyl tert-butyl ether, 5 mg, oral): 318 nM | concentration in blood (human; 5.95 h, dosed: methyl tert-butyl ether, 4.5 ppm, inhalation, duration: 4 hr): 1580 nM | concentration in blood (human; 5.962 h, dosed: methyl tert-butyl ether, 15 mg, oral): 1230 nM | concentration in blood (human; 6.001 h, dosed: methyl tert-butyl ether, 38.7 ppm, inhalation, duration: 4 hr): 12500 nM | concentration in blood (human; 6.034 h, dosed: ethyl tert-butyl ether, 4.5 ppm, inhalation, duration: 4 hr): 1170 nM | concentration in blood (human; 6.034 h, dosed: ethyl tert-butyl ether, 40.6 ppm, inhalation, duration: 4 hr): 9280 nM | concentration in blood (human; 7.92 h, dosed: methyl tert-butyl ether, 5 mg, oral): 290 nM | concentration in blood (human; 7.952 h, dosed: methyl tert-butyl ether, 4.5 ppm, inhalation, duration: 4 hr): 917 nM | concentration in blood (human; 7.96 h, dosed: ethyl tert-butyl ether, 4.5 ppm, inhalation, duration: 4 hr): 1100 nM | concentration in blood (human; 7.966 h, dosed: methyl tert-butyl ether, 15 mg, oral): 983 nM | concentration in blood (human; 7.977 h, dosed: ethyl tert-butyl ether, 40.6 ppm, inhalation, duration: 4 hr): 8400 nM | concentration in blood (human; 8.017 h, dosed: methyl tert-butyl ether, 38.7 ppm, inhalation, duration: 4 hr): 10000 nM | concentration in blood (human; 9.925 h, dosed: methyl tert-butyl ether, 5 mg, oral): 236 nM | concentration in blood (human; 9.97 h, dosed: methyl tert-butyl ether, 15 mg, oral): 937 nM | concentration in blood (human; 9.972 h, dosed: ethyl tert-butyl ether, 4.5 ppm, inhalation, duration: 4 hr): 771 nM | concentration in blood (human; 9.972 h, dosed: ethyl tert-butyl ether, 40.6 ppm, inhalation, duration: 4 hr): 6190 nM | concentration in blood (human; 10.03 h, dosed: methyl tert-butyl ether, 38.7 ppm, inhalation, duration: 4 hr): 8310 nM | concentration in blood (human; 11.93 h, dosed: ethyl tert-butyl ether, 4.5 ppm, inhalation, duration: 4 hr): 905 nM | concentration in blood (human; 11.95 h, dosed: methyl tert-butyl ether, 15 mg, oral): 806 nM | concentration in blood (human; 11.98 h, dosed: ethyl tert-butyl ether, 40.6 ppm, inhalation, duration: 4 hr): 5880 nM | concentration in blood (human; 12.01 h, dosed: methyl tert-butyl ether, 5 mg, oral): 199 nM | concentration in blood (human; 12.05 h, dosed: methyl tert-butyl ether, 38.7 ppm, inhalation, duration: 4 hr): 5730 nM | concentration in blood (human; 23.91 h, dosed: ethyl tert-butyl ether, 40.6 ppm, inhalation, duration: 4 hr): 2670 nM | concentration in blood (human; 23.95 h, dosed: methyl tert-butyl ether, 15 mg, oral): 268 nM | concentration in blood (human; 23.99 h, dosed: methyl tert-butyl ether, 5 mg, oral): 53.5 nM | concentration in blood (human; 23.99 h, dosed: methyl tert-butyl ether, 38.7 ppm, inhalation, duration: 4 hr): 1140 nM
SMILES: CC(C)(C)O [tert-butyl alcohol]
